Assay results: ChEMBL document CHEMBL4680121, “Development of (4-methoxyphenyl)-1H-tetrazol-5-amine regioisomers as a new class of selective antitubercular agents” (Eur J Med Chem, 2020)
≈ marks a conversion by molar mass, not a printed value.

Assays:
Staphylococcus aureus [1] = assay: Antibacterial activity against Staphylococcus aureus ATCC 6538 assessed as bacterial growth inhibition measured after 18 hrs by two-fold serial microdilution method; format: functional
Outline: (§1)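 Two-fold serial broth microdilution in MH II medium following modified CLSI procedures. Compounds were dissolved in DMSO and diluted in medium to at most 1% solvent, tested from 0.03125 to 512 μg/ml. Final inoculum 10^6 CFU/ml. MIC was taken as the lowest concentration with no visible growth after 18 h at 35 °C.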

Pseudomonas aeruginosa [2] = assay: Antibacterial activity against Pseudomonas aeruginosa PAO1 assessed as bacterial growth inhibition measured after 18 hrs by two-fold serial microdilution method; format: functional; outline: as §1
[3] = tested on: Mycobacterium scrofulaceum; assay: Antibacterial activity against Mycobacterium scrofulaceum assessed as inhibition of microbial growth incubated for 1 week by MABA method; format: functional; details: 168 h, time 1 weeks
Outline: (§2)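 Microplate Alamar Blue assay using two-fold serial microdilution in Middlebrook 7H9 broth with 10% OADC, compounds 0.125–512 µg/ml from DMSO stocks. Inoculum came from fresh LJ culture, was adjusted to McFarland 1 and diluted 1:20. Plates were incubated 1 week at 37 °C, Alamar blue was added and plates were re-incubated 24 h. MIC was the lowest concentration preventing the blue-to-pink change. Each plate carried growth and sterile controls.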

[4] = tested on: Mycobacterium tuberculosis; assay: Antitubercular activity against Mycobacterium tuberculosis H37Rv ATCC 25618 assessed as inhibition of microbial growth incubated for 1 week by MABA method; format: functional; details: H37Rv ATCC 25618, 168 h, time 1 weeks
Outline: (§3)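 Microplate Alamar Blue assay in Middlebrook 7H9 broth with 10% OADC. Inoculum from fresh LJ culture was adjusted to McFarland 1 and diluted 1:20. DMSO stocks were two-fold serially diluted to final 0.125–512 µg/ml, with growth and sterile controls. Plates ran 1 week at 37 °C, then Alamar blue was added for 24 h. MIC is the lowest concentration preventing the blue-to-pink change.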

V79 [5] = assay: Cytotoxicity against Chinese Hamster V79 cells assessed as reduction in cell viability measured after 72 hrs by MTT assay; format: cell-based; details: Cricetulus griseus, V79, 72 h
Outline: (§4)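 MTT viability assay on cells grown in DMEM with 10% heat-inactivated FBS, penicillin/streptomycin and 20 mM HEPES at 37 °C/5% CO2. Cells were seeded at 1×10^4 per well and allowed to adhere for 24 h, then the medium was refreshed. Compounds were added at 20–140 μM for 72 h at 37 °C, followed by MTT (0.5 mg/mL in serum-free medium) for 4 h. Untreated cells served as control. IC50 is the concentration giving 50% growth inhibition versus control.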

[6] = tested on: Mycolicibacterium fortuitum; assay: Antibacterial activity against Mycobacterium fortuitum assessed as inhibition of microbial growth incubated for 1 week by MABA method; format: functional; details: 168 h, time 1 weeks; outline: as §2
Klebsiella pneumoniae = assay: Antibacterial activity against Klebsiella pneumoniae ATCC 10031 assessed as bacterial growth inhibition measured after 18 hrs by two-fold serial microdilution method; format: functional; outline: as §1
[7] = tested on: Staphylococcus epidermidis; assay: Antibacterial activity against Staphylococcus epidermidis ATCC 35984/RP62A assessed as bacterial growth inhibition measured after 18 hrs by two-fold serial microdilution method; format: functional; outline: as §1
Proteus vulgaris = assay: Antibacterial activity against Proteus vulgaris NCTC 4635 assessed as bacterial growth inhibition measured after 18 hrs by two-fold serial microdilution method; format: functional; outline: as §1
HaCaT [8] = assay: Cytotoxicity against human HaCaT cells assessed as reduction in cell viability at 100 uM measured after 72 hrs by MTT assay; format: cell-based; outline: as §4
Pseudomonas aeruginosa [9] = assay: Antibacterial activity against Pseudomonas aeruginosa NCTC 6749 assessed as bacterial growth inhibition measured after 18 hrs by two-fold serial microdilution method; format: functional; outline: as §1
[10] = tested on: Staphylococcus epidermidis; assay: Antibacterial activity against Staphylococcus epidermidis ATCC 1457 assessed as bacterial growth inhibition measured after 18 hrs by two-fold serial microdilution method; format: functional; outline: as §1
HaCaT [11] = assay: Cytotoxicity against human HaCaT cells assessed as reduction in cell viability measured after 72 hrs by MTT assay; format: cell-based; outline: as §4
Mycobacterium avium = assay: Antimycobacterial activity against Mycobacterium avium assessed as inhibition of microbial growth incubated for 1 week by MABA method; format: functional; details: 168 h, time 1 weeks; outline: as §3
[12] = tested on: Staphylococcus epidermidis; assay: Antibacterial activity against Staphylococcus epidermidis ATCC 12228 assessed as bacterial growth inhibition measured after 18 hrs by two-fold serial microdilution method; format: functional; outline: as §1
Staphylococcus aureus [13] = assay: Antibacterial activity against Staphylococcus aureus NCTC 4163 assessed as bacterial growth inhibition measured after 18 hrs by two-fold serial microdilution method; format: functional; outline: as §1
[14] = tested on: Mycobacterium tuberculosis; assay: Antitubercular activity against Mycobacterium tuberculosis Spec.192 assessed as inhibition of microbial growth incubated for 1 week by MABA method; format: functional; details: Mycobacterium tuberculosis, 192, 168 h; time 1 weeks; outline: as §3
[15] = tested on: Mycobacterium intracellulare; assay: Antimycobacterial activity against Mycobacterium intracellulare assessed as inhibition of microbial growth incubated for 1 week by MABA method; format: functional; details: 168 h, time 1 weeks; outline: as §2
Mycobacterium xenopi = assay: Antibacterial activity against Mycobacterium xenopi assessed as inhibition of microbial growth incubated for 1 week by MABA method; format: functional; details: 168 h, time 1 weeks; outline: as §2
Escherichia coli = assay: Antibacterial activity against Escherichia coli ATCC 25922 assessed as bacterial growth inhibition measured after 18 hrs by two-fold serial microdilution method; format: functional; outline: as §1
Mycobacterium kansasii = assay: Antibacterial activity against Mycobacterium kansasii assessed as inhibition of microbial growth incubated for 1 week by MABA method; format: functional; details: 168 h, time 1 weeks; outline: as §2
V79 [16] = assay: Cytotoxicity against Chinese Hamster V79 cells assessed as reduction in cell viability at 100 uM measured after 72 hrs by MTT assay; format: cell-based, Cricetulus griseus; details: v79, 72 h; outline: as §4

Compound	MIC (Staphylococcus aureus [1]) [µg/mL]	MIC (Pseudomonas aeruginosa [2]) [µg/mL]	MIC [3] [µg/mL]	MIC [4] [µg/mL]	IC50 (V79 [5]) [µM]	MIC [6] [µg/mL]	MIC (Klebsiella pneumoniae) [µg/mL]	MIC [7] [µg/mL]	MIC (Proteus vulgaris) [µg/mL]	Activity (HaCaT [8])	MIC (Pseudomonas aeruginosa [9]) [µg/mL]	MIC [10] [µg/mL]	IC50 (HaCaT [11]) [µM]	MIC (Mycobacterium avium) [µg/mL]	MIC [12] [µg/mL]	MIC (Staphylococcus aureus [13]) [µg/mL]	MIC [14] [µg/mL]	MIC [15] [µg/mL]	MIC (Escherichia coli) [µg/mL]	Activity (V79 [16])	other results
COc1ccc(-n2nnnc2Nc2ccccc2Br)cc1	256 (≈ 739 µM)	> 256	256	64	239	256	> 256	256 (≈ 739 µM)	> 256	Non-Toxic	> 256	256 (≈ 739 µM)	137	256	128 (≈ 370 µM)	256 (≈ 739 µM)	64	128	> 256	Non-Toxic	MIC (Mycobacterium xenopi): 512 µg/mL; MIC (Mycobacterium kansasii): 512 µg/mL
COc1ccc(-n2nnnc2Nc2ccccc2F)cc1	> 256	> 256		16	115		> 256	> 256	> 256	Non-Toxic	> 256	> 256	111		> 256	> 256	16		> 256	Non-Toxic	
COc1ccc(-n2nnnc2Nc2cccc(Cl)c2)cc1	> 256	> 256	512	32	243	256	> 256	> 256	> 256	Non-Toxic	> 256	> 256	141	256	> 256	> 256	32	128	> 256	Non-Toxic	MIC (Mycobacterium xenopi): > 512 µg/mL; MIC (Mycobacterium kansasii): 512 µg/mL
COc1ccc(-n2nnnc2Nc2ccccc2Cl)cc1	32 (≈ 106 µM)	> 256	32	8	246	256	> 256	256 (≈ 848 µM)	64 (≈ 212 µM)	Non-Toxic	> 256	64 (≈ 212 µM)	134	128	128 (≈ 424 µM)	32 (≈ 106 µM)	8	128	> 256	Non-Toxic	MIC (Mycobacterium xenopi): 512 µg/mL; MIC (Mycobacterium kansasii): 512 µg/mL
COc1ccc(-n2nnnc2Nc2ccc(Cl)cc2)cc1	128 (≈ 424 µM)	> 256	> 512	16	245	> 512	> 256	128 (≈ 424 µM)	128 (≈ 424 µM)	Non-Toxic	> 256	128 (≈ 424 µM)	143	> 512	64 (≈ 212 µM)	128 (≈ 424 µM)	16	32	> 256	Non-Toxic	MIC (Mycobacterium xenopi): 512 µg/mL; MIC (Mycobacterium kansasii): > 512 µg/mL
COc1ccc(Nc2nnnn2-c2ccccc2F)cc1	64 (≈ 224 µM)	256 (≈ 897 µM)	32	16	212	256	256 (≈ 897 µM)	64 (≈ 224 µM)	256 (≈ 897 µM)	Non-Toxic	256 (≈ 897 µM)	64 (≈ 224 µM)	122	256	64 (≈ 224 µM)	64 (≈ 224 µM)	16	128	256 (≈ 897 µM)	Non-Toxic	MIC (Mycobacterium xenopi): 128 µg/mL; MIC (Mycobacterium kansasii): 256 µg/mL
COc1ccc(-n2nnnc2Nc2ccc(F)cc2)cc1	128 (≈ 449 µM)	> 256	32	32	236	512	> 256	128 (≈ 449 µM)	128 (≈ 449 µM)	Non-Toxic	128 (≈ 449 µM)	128 (≈ 449 µM)	155	256	64 (≈ 224 µM)	128 (≈ 449 µM)	32	16	> 256	Non-Toxic	MIC (Mycobacterium xenopi): > 512 µg/mL; MIC (Mycobacterium kansasii): 512 µg/mL
COc1ccc(Nc2nnnn2-c2ccccc2Br)cc1	> 256	> 256	128	16	119	> 512	> 256	> 256	> 256	Non-Toxic	> 256	> 256	105	> 512	> 256	> 256	16	256	> 256	Non-Toxic	MIC (Mycobacterium xenopi): > 512 µg/mL; MIC (Mycobacterium kansasii): 256 µg/mL
COc1ccc(Nc2nnnn2-c2cccc(Br)c2)cc1	> 256	> 256	32	16	124	512	> 256	> 256	> 256	Non-Toxic	> 256	> 256	107	64	> 256	> 256	16	> 256	> 256	Non-Toxic	MIC (Mycobacterium xenopi): 512 µg/mL; MIC (Mycobacterium kansasii): 512 µg/mL
COc1ccc(Nc2nnnn2-c2ccc(F)cc2)cc1	64 (≈ 224 µM)	256 (≈ 897 µM)	64	8	145	> 512	> 256	128 (≈ 449 µM)	256 (≈ 897 µM)	Non-Toxic	256 (≈ 897 µM)	128 (≈ 449 µM)	101	> 512	64 (≈ 224 µM)	64 (≈ 224 µM)	8	512	256 (≈ 897 µM)	Non-Toxic	MIC (Mycobacterium xenopi): 256 µg/mL; MIC (Mycobacterium kansasii): 512 µg/mL
COc1ccc(Nc2nnnn2-c2ccccc2Cl)cc1	64 (≈ 212 µM)	256 (≈ 848 µM)	32	8	102	128	256 (≈ 848 µM)	64 (≈ 212 µM)	256 (≈ 848 µM)	Non-Toxic	256 (≈ 848 µM)	128 (≈ 424 µM)	100	512	64 (≈ 212 µM)	64 (≈ 212 µM)	8	128	256 (≈ 848 µM)	Non-Toxic	MIC (Mycobacterium xenopi): 512 µg/mL; MIC (Mycobacterium kansasii): 256 µg/mL
O=C(O)c1cn(C2CC2)c2cc(N3CCNCC3)c(F)cc2c1=O [CIPROFLOXACIN]							< 0.0625	0.0625 (≈ 0.189 µM)	< 0.0625			0.125 (≈ 0.377 µM)			0.125 (≈ 0.377 µM)				< 0.0625		
COc1cccc2c1C(=O)c1c(O)c3c(c(O)c1C2=O)C[C@@](O)(C(=O)CO)C[C@@H]3O[C@H]1C[C@H](N)[C@H](O)[C@H](C)O1 [DOXORUBICIN]					2.21								0.23								
